The source made the active and inactive calls.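 How the source made its calls: active means macrophage DAGL beta lipase probe labeling falls at least half after a 5 mg/kg dose in mice; inactive means 5 mg/kg yields less than half inhibition.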

Diacylglycerol lipase-beta (Mus musculus), sequence (Q91WC9 whole entry, looked up): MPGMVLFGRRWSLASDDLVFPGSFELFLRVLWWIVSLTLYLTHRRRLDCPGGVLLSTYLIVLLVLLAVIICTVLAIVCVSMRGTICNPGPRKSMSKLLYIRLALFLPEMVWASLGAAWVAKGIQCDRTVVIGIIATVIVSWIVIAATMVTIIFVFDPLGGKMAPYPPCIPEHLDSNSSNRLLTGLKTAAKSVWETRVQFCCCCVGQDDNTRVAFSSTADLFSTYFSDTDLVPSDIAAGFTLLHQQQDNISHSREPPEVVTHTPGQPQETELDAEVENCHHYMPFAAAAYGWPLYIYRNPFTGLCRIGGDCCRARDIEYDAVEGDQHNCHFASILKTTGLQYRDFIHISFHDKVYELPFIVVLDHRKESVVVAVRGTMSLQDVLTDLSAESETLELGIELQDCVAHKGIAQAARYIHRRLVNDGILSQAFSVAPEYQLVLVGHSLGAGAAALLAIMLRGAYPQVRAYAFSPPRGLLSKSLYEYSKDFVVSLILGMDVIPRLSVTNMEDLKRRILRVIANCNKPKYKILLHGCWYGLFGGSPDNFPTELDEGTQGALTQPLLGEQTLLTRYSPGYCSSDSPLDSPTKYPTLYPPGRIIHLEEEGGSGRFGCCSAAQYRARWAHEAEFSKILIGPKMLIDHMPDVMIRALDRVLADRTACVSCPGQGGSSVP

The target in the assay is Diacylglycerol lipase-beta (Mus musculus) (UniProt Q91WC9). The assay can be described thus: in vivo DAGLb inhibition in mouse macrophages, late-stage follow-up, in vivo study, gel ABPP, in-gel fluorescence, peritoneal macrophages (AID 602345). The following applies: C57 mice i.p., peritoneal macrophage DAGLb, gel ABPP HT-01. The gist of the method:
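Test system – DAGLb in peritoneal macrophage membranes from thioglycollate-elicited C57 mice · Dosing – intraperitoneal 5, 10 or 20 mg/kg in saline/PEG300/ethanol (18/1/1) · Schedule – 4 h in vivo exposure, 30 min probe step at 37 °C · Measured by – SDS-PAGE in-gel fluorescence · Control set – vehicle-dosed mice as uninhibited reference · Repeats – n of 2 mice per group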
Regarding `O=C(N1CCCCC1Cc1ccccc1)n1cc(-c2ccc(-c3ccccc3)cc2)nn1` (stereo not drawn), the outcome was active.
With `COc1ccccc1-c1ccc(-c2cn(C(=O)N3CCCCC3Cc3ccccc3)nn2)cc1` (stereo not drawn), the result was active.
To `O=C(N1CCCCC1Cc1ccccc1)n1cc(-c2ccc(-c3ccccc3C(F)(F)F)cc2)nn1` (stereo not drawn) belongs “active”.

The values are drawn from PubChem BioAssay AID602345 (The Scripps Research Institute Molecular Screening Center, 2012).
